The target in test [1] is T1, Pyroglutamylated RF-amide peptide receptor (Homo sapiens) (UniProt Q96P65).
T1 sequence (whole entry): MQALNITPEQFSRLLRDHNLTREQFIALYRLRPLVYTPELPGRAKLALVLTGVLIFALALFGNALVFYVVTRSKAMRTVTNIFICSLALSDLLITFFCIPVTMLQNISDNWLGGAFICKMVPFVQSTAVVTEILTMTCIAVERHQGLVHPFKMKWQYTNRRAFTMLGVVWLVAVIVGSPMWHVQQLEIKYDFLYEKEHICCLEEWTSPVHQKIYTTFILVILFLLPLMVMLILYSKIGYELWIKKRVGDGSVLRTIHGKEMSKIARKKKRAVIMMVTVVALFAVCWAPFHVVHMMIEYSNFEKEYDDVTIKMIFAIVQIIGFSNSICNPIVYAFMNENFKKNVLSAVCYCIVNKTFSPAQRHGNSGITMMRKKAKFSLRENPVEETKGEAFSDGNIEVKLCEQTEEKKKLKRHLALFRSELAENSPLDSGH
In words: Agonist activity at DYKDDDDK-flagged human GPR103 receptor expressed in CHO-K1 cells co-expressing G-protein alpha16 assessed as stimulation of calcium mobilization at 10' -12 to 10^-5 M after 2 mins by fluorometric analysis. It is filed as functional, cell-based. The procedure, abridged:
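CHO-K1 cells stably expressing Gα16 and C-terminally flag-tagged human GPR103 (Geneticin-selected), plated at 40 000 cells/well 24 h before assay. Loaded with 2 μM Fluo-4AM for 1 h, washed, then 30 min in HBSS with 2.5 mM probenecid and 5 mM HEPES. Peptides added at 10^-12 to 10^-5 M final and fluorescence read for 2 min. Triplicates; EC50 from sigmoidal variable-slope fit, at least three experiments.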
A general note: Calcium assays in cells follow changes in intracellular calcium, usually with a dye or a luminescent sensor.

Test [2] concerns the target T1, Pyroglutamylated RF-amide peptide receptor (Homo sapiens). In words: Antagonist activity at DYKDDDDK-flagged human GPR103 receptor expressed in CHO-K1 cells co-expressing G-protein alpha16 assessed as inhibition of 26RFa-induced calcium mobilization after 2 mins by fluorometric analysis. It is filed as functional, cell-based. The gist of the method: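 Same Gα16/flag-hGPR103 CHO-K1 cells, Fluo-4AM loading and HBSS/probenecid/HEPES buffer. Triplicates; IC50 reported as mean ± SEM of at least three experiments.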

Activity calls are given as the source filed them. The calls are words filed in the database; no cut-off is given here. Residues, ends and D or L forms follow the SMILES beside them. *: point of attachment. NHBn = c1ccc(CN*)cc1

For `N=C(N)NCCC[C@H](NC(=O)[C@H](Cc1ccccc1)NC(=O)[C@H](CO)NC(=O)[C@H](Cc1ccccc1)NC(=O)CNC(=O)CN)C(=O)NCc1ccccc1` (H-GGFSFR-NHBn), in test [1], the result was inactive. In addition, in test [2], the inhibition entry is “inactive”.

On to `N=C(N)NCCC[C@H](NC(=O)[C@H](Cc1ccccc1)NC(=O)[C@H](CO)NC(=O)[C@H](Cc1ccccc1)NC(=O)CNC(=O)CN)C(=O)N[C@H](Cc1ccccc1)C(N)=O`, for which the result in test [1] was inactive. In addition, the inhibition result in test [2] is “inactive”.

On to `C[C@H](NC(=O)[C@H](CO)NC(=O)[C@H](Cc1ccccc1)NC(=O)CNC(=O)CN)C(=O)N[C@@H](CCCNC(=N)N)C(=O)N[C@@H](Cc1ccccc1)C(N)=O` (H-GGFSARF-NH2), for which, in test [1], the result was inactive. Besides, in test [2], the inhibition result is “inactive”.

As for `CC(C)C[C@H](NC(=O)[C@H](CCC(=O)O)NC(=O)[C@H](CCC(=O)O)NC(=O)[C@H](C)NC(=O)[C@@H](N)CC(C)C)C(=O)N[C@@H](CC(N)=O)C(=O)NCC(=O)N[C@@H](Cc1ccc(O)cc1)C(=O)N[C@@H](CO)C(N)=O` (H-LAEELNGYS-NH2), the outcome in test [1] was inactive. The inhibition entry in test [2] was “inactive”.

With `C[C@H](NC(=O)[C@H](CCCNC(=N)N)NC(=O)[C@H](Cc1ccccc1)NC(=O)[C@H](CO)NC(=O)[C@H](Cc1ccccc1)NC(=O)CNC(=O)CN)C(N)=O` (H-GGFSFRA-NH2), in test [1], the result was inactive. For the same compound, in test [2], the inhibition result was “inactive”.

Turning to `N=C(N)NCCC[C@H](NC(=O)[C@@H](Cc1ccccc1)NC(=O)[C@H](CO)NC(=O)[C@H](Cc1ccccc1)NC(=O)CNC(=O)CN)C(=O)N[C@@H](Cc1ccccc1)C(N)=O`, in test [1], the outcome was inactive. In test [2], the inhibition result was “inactive”.

For the compound `CC(C)C[C@H](NC(=O)[C@@H]1CCCN1)C(=O)NCC(=O)N[C@@H](CC(N)=O)C(=O)N[C@@H](CC(C)C)C(=O)N[C@@H](C)C(=O)N[C@@H](CCC(=O)O)C(=O)N[C@@H](CCC(=O)O)C(=O)N[C@@H](CC(C)C)C(=O)N[C@@H](CC(N)=O)C(=O)NCC(=O)N[C@@H](Cc1ccc(O)cc1)C(=O)N[C@@H](CO)C(=O)N[C@@H](CCCNC(=N)N)C(N)=O` (H-PLGNLAEELNGYSR-NH2), the outcome in test [1] was inactive. Further, in test [2], the inhibition entry was “inactive”.

Take `N=C(N)NCCC[C@@H](NC(=O)[C@H](Cc1ccccc1)NC(=O)[C@H](CO)NC(=O)[C@H](Cc1ccccc1)NC(=O)CNC(=O)CN)C(=O)N[C@@H](Cc1ccccc1)C(N)=O`: the outcome in test [1] was inactive. For the same compound, in test [2], the inhibition entry was “inactive”.

Consider `N=C(N)NCCC[C@H](NC(=O)[C@H](Cc1ccccc1)NC(=O)[C@H](CO)NC(=O)[C@H](Cc1ccccc1)NC(=O)CNC(=O)CN)C(=O)N[C@@H](Cc1ccccc1)C(=O)NCc1ccccc1` (H-GGFSFRF-NHBn), for which, in test [1], the result was inactive. The inhibition entry in test [2] is “inactive”.

In the case of `CC(C)C[C@H](NC(=O)[C@H](CC(N)=O)NC(=O)CNC(=O)[C@H](CC(C)C)NC(=O)[C@@H]1CCCN1C(=O)CNC(=O)[C@H](CO)NC(=O)[C@@H](N)[C@@H](C)O)C(=O)N[C@@H](C)C(=O)N[C@@H](CCC(=O)O)C(=O)N[C@@H](CCC(=O)O)C(=O)N[C@@H](CC(C)C)C(=O)N[C@@H](CC(N)=O)C(=O)NCC(=O)N[C@@H](Cc1ccc(O)cc1)C(=O)N[C@@H](CO)C(=O)N[C@@H](CCCNC(=N)N)C(=O)N[C@@H](CCCCN)C(N)=O` (H-TSGPLGNLAEELNGYSRK-NH2), the outcome in test [1] was inactive. In addition, the inhibition entry in test [2] was “inactive”.

Take `C[C@H](NC(=O)[C@H](Cc1ccccc1)NC(=O)[C@H](CO)NC(=O)[C@H](Cc1ccccc1)NC(=O)CNC(=O)CN)C(=O)N[C@@H](Cc1ccccc1)C(N)=O` (H-GGFSFAF-NH2): in test [1], the outcome was inactive. Further, the inhibition result in test [2] is “inactive”.

On to `N=C(N)NCCC[C@H](NC(=O)[C@H](Cc1ccccc1)NC(=O)[C@H](CO)NC(=O)[C@@H](Cc1ccccc1)NC(=O)CNC(=O)CN)C(=O)N[C@@H](Cc1ccccc1)C(N)=O`, for which the result in test [1] was inactive. Also, in test [2], the inhibition entry is “inactive”.

With `CC(C)C[C@H](NC(=O)[C@H](CC(N)=O)NC(=O)CNC(=O)[C@H](CC(C)C)NC(=O)[C@@H]1CCCN1C(=O)CNC(=O)[C@H](CO)NC(=O)[C@@H](N)[C@@H](C)O)C(=O)N[C@@H](C)C(=O)N[C@@H](CCC(=O)O)C(=O)N[C@@H](CCC(=O)O)C(=O)N[C@@H](CC(C)C)C(=O)N[C@@H](CC(N)=O)C(=O)NCC(=O)N[C@@H](Cc1ccc(O)cc1)C(=O)N[C@@H](CO)C(N)=O` (H-TSGPLGNLAEELNGYS-NH2), the result in test [1] was inactive. Also, the inhibition result in test [2] was “inactive”.
